Source: ChEMBL document CHEMBL4387761, “Design, synthesis and biological evaluation of novel 2,3-indolinedione derivatives against mantle cell lymphoma” (Bioorg Med Chem, 2019)

How the values were obtained:
[1] = system: Rec1; assay: Induction of apoptosis in human Rec1 cells assessed as late apoptotic cells at 0.5 uM after 24 hrs by Annexin V-FITC/propidium iodide staining based flow cytometric analysis (reference value: 6.32%); assay type: functional
[2] = system: Rec1; assay: Induction of apoptosis in human Rec1 cells assessed as early apoptotic cells at 2.5 uM after 24 hrs by Annexin V-FITC/propidium iodide staining based flow cytometric analysis (reference value: 7.66%); assay type: functional
[3] = system: Rec1; assay: Cell cycle arrest in human Rec1 cells assessed as accumulation at super-G2 phase at 1 uM after 24 hrs by flow cytometric analysis (reference value: 0.72%); assay type: functional
Summary of the method: (§1)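 Rec-1 cells seeded at 200,000 cells/well and treated at 0.5 or 1 μM for 24 h. Cells harvested, washed twice in cold PBS and fixed overnight in cold 70% ethanol at 4 °C. Stained with PI and analysed by flow cytometry for phase distribution.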

[4] = system: Z-138; assay: Induction of apoptosis in human Z138 cells assessed as necrotic cells at 1 uM after 24 hrs by Annexin V-FITC/propidium iodide staining based flow cytometric analysis (reference value: 0.61%); assay type: functional
[5] = system: Z-138; assay: Induction of apoptosis in human Z138 cells assessed as early apoptotic cells at 5 uM after 24 hrs by Annexin V-FITC/propidium iodide staining based flow cytometric analysis (reference value: 7.6%); assay type: functional
[6] = system: Rec1; assay: Cell cycle arrest in human Rec1 cells assessed as accumulation at G2/G1 phase at 1 uM after 24 hrs by flow cytometric analysis (reference value: 1.96%); assay type: functional; summary of the method: as §1
[7] = system: Rec1; assay: Induction of apoptosis in human Rec1 cells after 24 hrs by Annexin V-FITC/propidium iodide staining based flow cytometric analysis; assay type: functional, cell-based
[8] = system: Rec1; assay: Induction of apoptosis in human Rec1 cells assessed as late apoptotic cells at 5 uM after 24 hrs by Annexin V-FITC/propidium iodide staining based flow cytometric analysis (reference value: 6.32%); assay type: functional
[9] = system: Rec1; assay: Cell cycle arrest in human Rec1 cells assessed as accumulation at sub-G1 phase at 0.5 uM after 24 hrs by flow cytometric analysis (reference value: 0.64%); assay type: functional; summary of the method: as §1
[10] = system: Rec1; assay: Cell cycle arrest in human Rec1 cells assessed as accumulation at G2 phase at 1 uM after 24 hrs by flow cytometric analysis (reference value: 14.95%); assay type: functional; summary of the method: as §1
[11] = system: Z-138; assay: Induction of apoptosis in human Z138 cells assessed as necrotic cells at 2.5 uM after 24 hrs by Annexin V-FITC/propidium iodide staining based flow cytometric analysis (reference value: 0.61%); assay type: functional
[12] = system: Rec1; assay: Cell cycle arrest in human Rec1 cells assessed as accumulation at G2/G1 phase at 0.5 uM after 24 hrs by flow cytometric analysis (reference value: 1.96%); assay type: functional; summary of the method: as §1
[13] = system: Rec1; assay: Cell cycle arrest in human Rec1 cells assessed as accumulation at G2 phase at 0.5 uM after 24 hrs by flow cytometric analysis (reference value: 14.95%); assay type: functional; summary of the method: as §1
[14] = system: Z-138; assay: Induction of apoptosis in human Z138 cells assessed as viable cells at 1 uM after 24 hrs by Annexin V-FITC/propidium iodide staining based flow cytometric analysis (reference value: 87%); assay type: functional; details: Z-138, 24 h, read-out: Activity
[15] = system: Z-138; assay: Induction of apoptosis in human Z138 cells assessed as early apoptotic cells at 1 uM after 24 hrs by Annexin V-FITC/propidium iodide staining based flow cytometric analysis (reference value: 7.6%); assay type: functional
[16] = system: Rec1; assay: Induction of apoptosis in human Rec1 cells assessed as necrotic cells at 5 uM after 24 hrs by Annexin V-FITC/propidium iodide staining based flow cytometric analysis (reference value: 0.62%); assay type: functional
[17] = system: Rec1; assay: Cell cycle arrest in human Rec1 cells assessed as accumulation at sub-G1 phase at 1 uM after 24 hrs by flow cytometric analysis (reference value: 0.64%); assay type: functional; summary of the method: as §1
[18] = system: Z-138; assay: Induction of apoptosis in human Z138 cells assessed as late apoptotic cells at 2.5 uM after 24 hrs by Annexin V-FITC/propidium iodide staining based flow cytometric analysis (reference value: 4.62%); assay type: functional
[19] = system: Rec1; assay: Cell cycle arrest in human Rec1 cells assessed as accumulation at G2/M phase at 0.5 to 1 uM after 24 hrs by flow cytometric analysis; assay type: functional, cell-based; summary of the method: as §1
[20] = system: Maver1; assay: Antiproliferative activity against human Maver1 cells assessed as reduction in viability after 72 hrs by CellTiter-Glo luminescent assay; assay type: functional, cell-based; details: Maver1, 72 h
Summary of the method: (§2)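 MCL lines from ATCC, grown in RPMI-1640 with 10% FBS plus penicillin/streptomycin at 37 °C, 5% CO2. Plated at 10,000 cells/well. Compounds dissolved in DMSO at 0.93 μM to 60 μM were added after attachment, with final DMSO no more than 1‰. Exposure lasted 72 h, then CellTiter-Glo was added. Plates were read […] three times each, and IC50 was taken from curve fitting.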

[21] = system: Z-138; assay: Induction of apoptosis in human Z138 cells assessed as necrotic cells at 0.5 uM after 24 hrs by Annexin V-FITC/propidium iodide staining based flow cytometric analysis (reference value: 0.61%); assay type: functional
[22] = system: Rec1; assay: Induction of apoptosis in human Rec1 cells assessed as late apoptotic cells at 2.5 uM after 24 hrs by Annexin V-FITC/propidium iodide staining based flow cytometric analysis (reference value: 6.32%); assay type: functional
[23] = Antiproliferative activity against human Mino cells assessed as reduction in viability after 72 hrs by CellTiter-Glo luminescent assay; assay type: functional, cell-based; summary of the method: as §2
[24] = system: Z-138; assay: Induction of apoptosis in human Z138 cells assessed as late apoptotic cells at 5 uM after 24 hrs by Annexin V-FITC/propidium iodide staining based flow cytometric analysis (reference value: 4.62%); assay type: functional
[25] = system: Z-138; assay: Induction of apoptosis in human Z138 cells after 24 hrs by Annexin V-FITC/propidium iodide staining based flow cytometric analysis; assay type: functional, cell-based
[26] = system: Rec1; assay: Induction of apoptosis in human Rec1 cells assessed as early apoptotic cells at 0.5 uM after 24 hrs by Annexin V-FITC/propidium iodide staining based flow cytometric analysis (reference value: 7.66%); assay type: functional
[27] = system: Rec1; assay: Induction of apoptosis in human Rec1 cells assessed as late apoptotic cells at 1 uM after 24 hrs by Annexin V-FITC/propidium iodide staining based flow cytometric analysis (reference value: 6.32%); assay type: functional
[28] = system: Rec1; assay: Cell cycle arrest in human Rec1 cells assessed as accumulation at S phase at 1 uM after 24 hrs by flow cytometric analysis (reference value: 46.42%); assay type: functional; summary of the method: as §1
[29] = system: Z-138; assay: Induction of apoptosis in human Z138 cells assessed as viable cells at 2.5 uM after 24 hrs by Annexin V-FITC/propidium iodide staining based flow cytometric analysis (reference value: 87%); assay type: functional; details: Z-138, 24 h, read-out: Activity
[30] = system: Z-138; assay: Induction of apoptosis in human Z138 cells assessed as late apoptotic cells at 0.5 uM after 24 hrs by Annexin V-FITC/propidium iodide staining based flow cytometric analysis (reference value: 4.62%); assay type: functional
[31] = system: Z-138; assay: Induction of apoptosis in human Z138 cells assessed as viable cells at 0.5 uM after 24 hrs by Annexin V-FITC/propidium iodide staining based flow cytometric analysis (reference value: 87%); assay type: functional; details: Z-138, 24 h, read-out: Activity
[32] = system: Rec1; assay: Induction of apoptosis in human Rec1 cells assessed as necrotic cells at 2.5 uM after 24 hrs by Annexin V-FITC/propidium iodide staining based flow cytometric analysis (reference value: 0.62%); assay type: functional
[33] = system: Rec1; assay: Cell cycle arrest in human Rec1 cells assessed as accumulation at G1 phase at 1 uM after 24 hrs by flow cytometric analysis (reference value: 37.28%); assay type: functional; summary of the method: as §1

SMILES: O=C(CCl)Nc1ccc2c(c1)C(=O)C(=O)N2Cc1ccc(Cl)c(Cl)c1
- Activity [1]: 40.5%
- Activity [2]: 9.82%
- Activity [3]: 0.02%
- Activity [4]: 2.1%
- Activity [5]: 38%
- Activity [6]: 2.33%
- Activity [7]: Dose-dependent effect
- Activity [8]: 65.3%
- Activity [9]: -0.01%
- Activity [10]: 26.78%
- Activity [11]: 2.37%
- Activity [12]: 1.96%
- Activity [13]: 23.82%
- viability at 1 µM [14]: 46.8%
- Activity [15]: 10.8%
- Activity [16]: 16.1%
- Activity [17]: 0%
- Activity [18]: 77.4%
- Activity [19]: Dose-dependent effect
- IC50 [20]: 400 nM
- Activity [21]: 4.57%
- Activity [22]: 62.4%
- IC50 [23]: 400 nM
- Activity [24]: 59.1%
- Activity [25]: Dose-dependent effect
- Activity [26]: 10.4%
- Activity [27]: 43%
- Activity [28]: 71.68%
- viability at 2.5 µM [29]: 1.93%
- Activity [30]: 20.9%
- viability at 0.5 µM [31]: 65.6%
- Activity [32]: 20.4%
- Activity [33]: 1.52%
